Key:
[1] = system: Rattus norvegicus; test: Acute toxicity in sc dosed albino rat; assay type: organism-based; conditions: in vivo
Summary of the method: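 Male albino rats were injected with increasing doses of each agent. LD50 and LD90, the doses killing 50% and 90% of the animals, were calculated by a published method.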

[2] = system: Rattus norvegicus; test: Inhibition of 5-alpha-reductase activity in sc dosed Sprague-Dawley rat assessed as effect on serum steroid level administered on postnatal third day measured after 7 weeks of age by radioimmunoassay; assay type: functional
Summary of the method: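 Male Sprague–Dawley rats, 12 per group, given compound sc in 5% Tween 80 in water from postnatal day 3 until 7 weeks of age. Vehicle-treated negative control; anastrozole as positive control. Serum testosterone and DHT measured by RIA after ether extraction, using specific antisera and tritiated tracer, 24 h at 4 °C. Levels read from a standard curve and compared with vehicle controls to give ED50.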

[3] = system: Rattus norvegicus; test: Inhibition of 5-alpha-reductase activity in sc dosed Sprague-Dawley rat assessed as effect on serum steroid level administered on postnatal third day measured after 7 weeks of age by radioimmunoassay relative to anastrozole; assay type: functional

Structure (SMILES) | LD50 [1] | LD90 [1] | ED50 [2] | fold change (FC) [3]
CCN1CC2=C(N=C3N(c4ccc(C)cc4)N=C(C(=O)Nc4ccccc4)N3C2c2ccc(C)cc2)/C(=C/c2ccc(C)cc2)C1 (configuration not stated) | 236.28 µg/kg | 417.34 µg/kg | 0.925 µg/kg | 1.178
CCOC(=O)C1=NN(c2ccc(Cl)cc2)C2=NC3=C(CN(CC)C/C3=C\c3ccc(C)cc3)C(c3ccc(C)cc3)N12 (configuration not stated) | – | – | 0.441 µg/kg | 2.472
CCN1C/C(=C\c2ccc(C)cc2)c2nc3[nH]c(=S)[nH]c(=O)c3c(-c3ccc(C)cc3)c2C1 | 447.88 µg/kg | 937.34 µg/kg | 0.795 µg/kg | 1.371
CC(C)(C#N)c1cc(Cn2cncn2)cc(C(C)(C)C#N)c1 [ANASTROZOLE] | 2.415 µg/kg | 3.69 µg/kg | 1.09 µg/kg | –
CCN1CC2=C(NC(=S)NC2c2ccc(C)cc2)/C(=C/c2ccc(C)cc2)C1 (configuration not stated) | 222.23 µg/kg | 434.76 µg/kg | 1.88 µg/kg | 0.5798
CCN1CC2=C(N=C3N(c4ccccc4)N=C(C(C)=O)N3C2c2ccc(C)cc2)/C(=C/c2ccc(C)cc2)C1 (configuration not stated) | 257.23 µg/kg | 419.23 µg/kg | 0.911 µg/kg | 1.196
CCOC(=O)C1=NN(c2ccc(C)cc2)C2=NC3=C(CN(CC)C/C3=C\c3ccc(C)cc3)C(c3ccc(C)cc3)N12 (configuration not stated) | 224.33 µg/kg | 514.33 µg/kg | 1 µg/kg | 1.09
CCN1CC2=C(N=C3N(c4ccccc4)N=C(C(=O)Nc4ccccc4)N3C2c2ccc(C)cc2)/C(=C/c2ccc(C)cc2)C1 (configuration not stated) | 6534.45 µg/kg | 1950.12 µg/kg | 0.432 µg/kg | 2.523
CCN1C/C(=C\c2ccc(C)cc2)c2nc3nc4n(c(=O)c3c(-c3ccc(C)cc3)c2C1)C(=O)CS4 | 516.56 µg/kg | 1148.5 µg/kg | 0.766 µg/kg | 1.423
CCN1CC2=C(N=C3N(c4ccc(Cl)cc4)N=C(C(C)=O)N3C2c2ccc(C)cc2)/C(=C/c2ccc(C)cc2)C1 (configuration not stated) | 312.34 µg/kg | 735.34 µg/kg | 0.856 µg/kg | 1.273

From ChEMBL document CHEMBL1275277, “Synthesis of bioactive polyheterocyclic ring systems as 5α-reductase inhibitors” (Eur J Med Chem, 2010)
